Test results as given in the RNAGym collection of RNA variant scans (doi:10.1126/science.aae0568).
Variants at the floor of the assay were thinned out.

B1: tRNA (parent)
chain: GUUCCGUUGGCGUAAUGGUAACGCGUCUCCCUCCUAAGGAGAAGACUGCGGGUUCGAGUCCCGUACGGAACG

Variants of: B1
Test: yeast fitness relative to wild type (ratio to wild type); higher = fitter; tRNA-Arg(CCU), competitive growth, 37 C, YPD
Method in brief: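 Start and end populations of a pooled competition were compared by 100-nucleotide paired-end sequencing of gene amplicons. The Saccharomyces cerevisiae strains carried tRNA-Arg(CCU) gene variants at the native genomic locus, synthesised with a 3% per-site mutation rate at 69 sites, and competed in YPD at 37°C for 24 hours in six parallel replicates. Darwinian fitness relative to wild type was based on the change in genotype frequencies. Genotypes required ≥ 100 starting reads, and estimates < 0.5 were set to 0.5.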

Variant | yeast fitness
A20U C22G C60G C66G | ≤ 0.5
A20G G48A A70G | 0.803
A20U C29G C49G U54C G63C | 0.535
A20U A45G | 0.843
A20U A45C | 0.621
A20G U26A C61G A65C | 0.518
A20G U64G | 0.817
A20G U64C | 0.929
A20G U64A | 0.902
A20U G23A U28C C31U G39A G56A | ≤ 0.5
A20U C24U C29G C49G G63C | ≤ 0.5
A20G G23A A45U G56A | 0.539
A20U A65U A69U | 0.722
A20G U28C | 0.934
A20G G58A A70C | 0.836
A20U A21C C22U U53C U64A | 0.77
A20U A45G C46U | 0.836
A20U C29A C30A U53G C62A | 0.545
A20G U35A A40C G52A C60A C61G | 0.6
A20U A45C C55U A57U | ≤ 0.5
A20U C34G A42G A43U A65G | 0.573
A20U C31A | 0.803
A20U C31U | 0.926
A20G U35A U54G | ≤ 0.5

Variant | yeast fitness
A20U A21U A65U G67A | ≤ 0.5
A20U A42U | 0.742
A20U A42G | 0.797
A20U A36G G38A A40U | 0.501
A20U A70U | 0.988
A20G G56U A65G | 0.587
A20G U28C G68C | 0.664
A20G U26A C66A | ≤ 0.5
A20G C49U A69U | 0.779
A20U C49U G67A | 0.585
A20G U35C G50C | ≤ 0.5
A20U C30G G63A | ≤ 0.5
A20G C60A A70C | 0.556
A20G C60A A70U | 0.605
A20G G23C G63C | 0.613
A20G G56A | 1.01
A20G G56U | 0.804
A20U A43U G48C C60G | ≤ 0.5
A20G G50C C60G | 0.634
A20G U32C G67C | 0.735
A20U C29G A45G A69U | 0.525
A20U C22G | 0.633
A20U C31U G51C | 0.562
A20U C34G G48C U59C C61U | 0.791

Variant | yeast fitness
A20G U28A C31U U54A | 0.613
A20U C31U G38A A69C | ≤ 0.5
A20U C49A G52A C61U | ≤ 0.5
A20U A21G C22A G48A C49G | ≤ 0.5
A20U C22U A42G | ≤ 0.5
A20U A37C | 0.723
A20U A65U A70C | 0.568
A20G U47G G68U | ≤ 0.5
A20G C60G A70C | 0.604
A20G G67U | 0.965
A20G G67C | 0.861
A20U C33U G38C A40U G44C G51C C60U | 0.558
A20G C49G U59A | 0.556
A20G C46U A57C | 0.514
A20G G25C U35C G58C | ≤ 0.5
A20U A36C A43U | 0.641
A20G G23A G38C G63A C66A | ≤ 0.5
A20U C29U C30G C34A U35A C66A | ≤ 0.5
A20U A21C C31A | ≤ 0.5
A20U C22U C34A U64C | ≤ 0.5
A20G C46A C61G | ≤ 0.5
A20U C34G A42G A43U G63A A65G | ≤ 0.5
A20U C34A C49U G58C C62A A69C | ≤ 0.5
A20U G23A | 0.822

Variant | yeast fitness
A20U C34U G51C C60U | ≤ 0.5
A20G G25A C33U G39A A57G U59C | ≤ 0.5
A20U C34U G51C | ≤ 0.5
A20G U35C G56C G68C | ≤ 0.5
A20U C24U A42U C46A G56A G67A | ≤ 0.5
A20U C29U C30U U59A | 0.636
A20U C33U C61U A70U | ≤ 0.5
A20G G25A C55A | ≤ 0.5
A20U C24U C30A C46G G48A | ≤ 0.5
A20U C46U G63A | 0.777
A20G U64C C66G | ≤ 0.5
A20U C29G C33U | 0.609
A20U A45G C46U C66U A69U | ≤ 0.5
A20G C49U C66U A70C | ≤ 0.5
A20U C34G A36C C55U A65U | ≤ 0.5
A20U C31A A69C | 0.624
A20U C31G C55G C60G C66U | ≤ 0.5
A20G C62G | 0.804
A20G C62A | 0.715
A20U C27U C30A C33G A42G G51C G68C | ≤ 0.5
A20U A21C C29U A57C | ≤ 0.5
A20G G25C C34U G41A C49G | ≤ 0.5
A20U C46U A70U | 0.79
A20U C22A C61A C62G | ≤ 0.5

Variant | yeast fitness
A20G U28A A40G | ≤ 0.5
A20U C30A G67U | 0.527
A20U C29U G41C G44A A57U | 0.805
A20U C30G C33U G58C | ≤ 0.5
A20U C22U C33U | ≤ 0.5
A20G U28C A40U | 1.04
A20G U28C A40C | 0.634
A20U C34A G67A | ≤ 0.5
A20U C29G C33U A65C C66U | ≤ 0.5
A20G U53G | 0.571
A20G U53A | 0.692
A20G C34A U47A C61G | ≤ 0.5
A20G G51C C61G | 0.546
A20U G23A C27U A65G G68C | ≤ 0.5
A20U A36G C49U C55G | 0.501
A20U A21U C31G C55A G68U | ≤ 0.5
A20U A36C C49A C66G | ≤ 0.5
A20U C34U A40U | ≤ 0.5
A20G G23A C24G | ≤ 0.5
A20U C34A U59A | 0.538
A20U C61U G67U | ≤ 0.5
A20U C29G C49G | 0.5
A20U A42C A57C | ≤ 0.5
A20G G41A G67C | 0.601

Variant | yeast fitness
A20U A57U A65C A70G | ≤ 0.5
A20U G23A G56A A69C | ≤ 0.5
A20U A36G C55G A65U | 0.52
A20G U28A A42G C55A C66A | ≤ 0.5
A20G C49G | 0.855
A20G C49U | 0.922
A20U A42C G56A | ≤ 0.5
A20G G25C C49U | 0.76
A20G G25C C49A | ≤ 0.5
A20U G23C A45U G58A A70C | ≤ 0.5
A20U C24G | 0.601
A20U C34G G38C G50C C60A A70C | ≤ 0.5
A20U C31A A37C A45G G68A | ≤ 0.5
A20U G23A G68A A69U A70U | ≤ 0.5
A20G G50A A57U | 0.542
A20G U28A A69C | ≤ 0.5
A20U A45G C46U C66U | 0.626
A20G G23A G38C | 0.656
A20G G41A C61U | 0.644
A20U C29A C30U A36U | ≤ 0.5
A20G C55A | 0.585
A20G C55G | 0.586
A20G G23C C31U C46G A70U | 0.57
A20G C61U | 0.964

Variant | yeast fitness
A20G C61G | 0.617
A20U C29U | 0.714
A20U C29G | 0.721
A20U C34A G58A | ≤ 0.5
A20U A43C G48A C62U | 0.787
A20G C34U G38A A43G G68U | ≤ 0.5
A20U A69C | 0.979
A20U A69U | 1.05
A20U C34G G48C G67A G68C | ≤ 0.5
A20U G23A C61U | 0.561
A20G U28G A57U C62U | ≤ 0.5
A20U C61G A65U | ≤ 0.5
A20U C27A A40G A69U | ≤ 0.5
A20G G38A U47C | 0.685
A20U C24G C55A | ≤ 0.5
A20U A36U G44A G51C G52A | ≤ 0.5
A20U C66U | 0.8
A20U C24G A70G | ≤ 0.5
A20G U32C U47A | 0.626
A20U A37C C46G | 0.528
A20U A43G A65C | ≤ 0.5
A20U A45C G50A | 0.675
A20U C29A C30U A36U A70C | 0.594
